Experimental data from ChEMBL document CHEMBL1136760 (J Med Chem, 2003).

Experiments:
[1] = biological target: Monoamine transporters; serotonin & dopamine (Rattus norvegicus) (UniProt P31652+P23977); assay: Selectivity ratio for DAT binding compared to 5-HTT binding.; assay type: protein assay
[2] = biological target: T1, Sodium-dependent dopamine transporter (Rattus norvegicus, UniProt P23977); assay: Inhibition of [3H]WIN-35428 binding to the cocaine binding site on the dopamine transporter (DAT) in synaptosomal membrane preparations from rat striatal tissue.; assay type: cell membranes, Striatum
T1 sequence (P23977 whole entry): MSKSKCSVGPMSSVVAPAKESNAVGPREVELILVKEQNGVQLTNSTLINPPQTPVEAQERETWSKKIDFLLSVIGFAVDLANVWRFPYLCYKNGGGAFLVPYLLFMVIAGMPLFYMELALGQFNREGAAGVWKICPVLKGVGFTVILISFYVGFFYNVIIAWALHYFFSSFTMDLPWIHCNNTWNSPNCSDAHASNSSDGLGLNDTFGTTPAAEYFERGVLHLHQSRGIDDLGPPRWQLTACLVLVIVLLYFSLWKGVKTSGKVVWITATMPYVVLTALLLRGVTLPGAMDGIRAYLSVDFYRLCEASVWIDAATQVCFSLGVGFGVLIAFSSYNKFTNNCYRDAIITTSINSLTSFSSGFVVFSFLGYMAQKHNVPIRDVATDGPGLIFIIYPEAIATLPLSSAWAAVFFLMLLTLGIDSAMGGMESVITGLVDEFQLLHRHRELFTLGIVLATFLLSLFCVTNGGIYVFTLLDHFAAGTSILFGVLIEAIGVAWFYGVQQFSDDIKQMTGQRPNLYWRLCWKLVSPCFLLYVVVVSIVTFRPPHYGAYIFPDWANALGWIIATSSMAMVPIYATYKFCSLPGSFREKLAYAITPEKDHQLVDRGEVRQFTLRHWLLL

[3] = biological target: Sodium-dependent serotonin transporter (Rattus norvegicus) (UniProt P31652); assay: Inhibition of [3H]citalopram binding to Serotonin transporter (5-HTT) in rat cortical tissue […]; details: 10 uM
Sodium-dependent serotonin transporter (Rattus norvegicus), sequence (P31652 whole entry): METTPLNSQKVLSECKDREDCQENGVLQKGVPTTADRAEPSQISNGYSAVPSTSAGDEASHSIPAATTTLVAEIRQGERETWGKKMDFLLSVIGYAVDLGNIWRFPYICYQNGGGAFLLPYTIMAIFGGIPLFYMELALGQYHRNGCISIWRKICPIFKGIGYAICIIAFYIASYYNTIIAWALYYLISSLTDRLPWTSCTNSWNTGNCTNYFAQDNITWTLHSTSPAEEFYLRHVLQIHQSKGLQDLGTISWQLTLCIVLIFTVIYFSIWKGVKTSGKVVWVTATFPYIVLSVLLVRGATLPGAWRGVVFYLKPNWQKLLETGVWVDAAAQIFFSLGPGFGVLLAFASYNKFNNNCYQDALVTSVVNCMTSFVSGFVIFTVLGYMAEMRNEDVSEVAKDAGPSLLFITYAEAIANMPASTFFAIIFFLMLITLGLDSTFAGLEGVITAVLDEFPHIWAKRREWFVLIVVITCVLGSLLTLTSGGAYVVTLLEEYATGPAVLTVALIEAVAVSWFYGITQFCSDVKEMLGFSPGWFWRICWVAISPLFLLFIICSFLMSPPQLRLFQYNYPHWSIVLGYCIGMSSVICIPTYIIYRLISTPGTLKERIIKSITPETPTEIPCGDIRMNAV
Summary of the method: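 Rat cortical P2 membranes in 25 mM sodium phosphate, pH 7.7; 1 µM clomipramine defines nonspecific binding. Incubated 3 h at 0 °C, then rapid filtration on PEI-presoaked filters and radioactivity counting.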

[4] = biological target: T1, Sodium-dependent dopamine transporter; assay: Inhibition of [3H]DA uptake at DAT in rat striatal synaptosomes.
[5] = biological target: Sodium-dependent serotonin transporter (Rattus norvegicus, UniProt P31652); assay: Inhibition of [3H]citalopram binding to Serotonin transporter (5-HTT) in rat cortical tissue.
Sodium-dependent serotonin transporter, sequence (P31652 whole entry): as above
Summary of the method: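 Rat cortical P2 fraction homogenized in 16 volumes of ice-cold 25 mM sodium phosphate, pH 7.7. [3H]citalopram at 2 nM final; 1 µM clomipramine defines nonspecific binding. Usually seven drug concentrations, triplicates, organic solvent ≤0.3 vol %. Incubated 3 h at 0 °C, then filtered on PEI-soaked glass fibre and counted. IC50 and Hill coefficients from dose-response curves.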

Monoamine transporters; serotonin & dopamine (Rattus norvegicus), sequence (P23977 whole entry, looked up): as the sequence (P23977 whole entry) above
Monoamine transporters; serotonin & dopamine (Rattus norvegicus), sequence (P31652 whole entry, looked up): as the sequence (P31652 whole entry) above

Row | Structure (SMILES) | Selectivity ratio [1] | IC50 [2] [nM] | inhibition [3] [%] | IC50 [4] [nM] | IC50 [5] [µM]
1 | CN1CC2CCC(C1)C2(O)c1ccccc1 (stereo unspecified) | > 1 | 10100 | 27.8 | 9770 | > 10
2 | OC1(c2ccccc2)C2CCC1CNC2 (stereo unspecified) |  |  | 46.2 | 8480 | 
3 | c1ccc(C2C3CCC2CNC3)cc1 (stereo unspecified) | 16 | 258 |  | 893 | 4
4 | c1ccc(CN2CC3CCC(C2)C3c2ccccc2)cc1 (stereo in doubt; 14) [3-BENZYL-8-PHENYL-3-AZA-BICYCLO[3.2.1]OCTANE (STEREOISOMERIC MIX)] |  | 785 |  | 4450 | 3.88
5 | BrC1C2CCC1CN(Cc1ccccc1)C2 (stereo unspecified) | > 2.2 |  | 30.4 | 8640 | > 10
6 | c1ccc(CN2CC3CCC(C2)C3OC(c2ccccc2)c2ccccc2)cc1 (stereo in doubt; 17a) [listing 1 of 2 here] |  | 363 |  | 735 | 10
7 | OC1C2CCC1CN(Cc1ccccc1)C2 (stereo unspecified) | > 0.45 | 22100 | 23.8 | 45000 | > 10
8 | OC1(c2ccccc2)C2CCC1CN(Cc1ccccc1)C2 (stereo unspecified) | 0.17 | 17500 |  | 27100 | 3.06
9 | c1ccc(CN2CC3CCC(C2)C3c2ccccc2)cc1 (stereo in doubt; 8a) | 14.8 |  |  |  | 
10 | c1ccc(CN2CC3CCC(C2)C3OC(c2ccccc2)c2ccccc2)cc1 (stereo in doubt; 17b) [listing 1 of 2 here] |  | 536 |  | 1980 | > 10
11 | c1ccc(CN2CC3CCC(C2)C3c2ccccc2)cc1 (stereo in doubt; 14) | 4.9 |  |  |  | 
12 | c1ccc(CN2CC3CCC(C2)C3OC(c2ccccc2)c2ccccc2)cc1 (stereo in doubt; 17b) [listing 2 of 2 here] | > 18 |  | 29.8 |  | 
13 | Clc1ccc(C2C3CCC2CN(Cc2ccccc2)C3)cc1 (stereo unspecified) | 4.2 | 95.5 |  | 601 | 0.402
14 | Clc1ccc(C2C3CCC2CNC3)cc1 (stereo unspecified) | 4.4 | 81.5 |  | 478 | 0.363
15 | OC1(c2ccc(Cl)cc2)C2CCC1CN(Cc1ccccc1)C2 (stereo unspecified) | 0.66 | 1510 |  | 2630 | 0.997
16 | c1ccc(CN2CC3CCC(C3)C2)cc1 | > 0.41 | 24300 | 24.4 | 35700 | > 10
17 | CN1CC2CCC(C1)C2c1ccccc1 (stereo unspecified) | 5.1 | 360 |  | 1040 | 1.85
18 | CN1CC2CCC(C1)C2c1ccc(Cl)cc1 (stereo unspecified) | 0.81 |  |  | 926 | 0.22
19 | c1ccc(CN2CC3CCC(C2)C3OC(c2ccccc2)c2ccccc2)cc1 (stereo in doubt; 17a) [listing 2 of 2 here] | 27 |  | 61 |  | 
20 | c1ccc(CN2CC3CCC(C2)C3c2ccccc2)cc1 (stereo in doubt; 8a) [3-BENZYL-8-PHENYL-3-AZA-BICYCLO[3.2.1]OCTANE (STEREOISOMERIC MIX)] |  | 234 |  | 309 | 3.46
